In ChEMBL document CHEMBL3044979, “Microbiologically active Mannich bases derived from 1,2,4-triazoles. The effect of C-5 substituent on antibacterial activity” (2013):
Calls of active or inactive are those of the source. No cut-off for these calls is given here.

Experiments:
[1] = tested on: Escherichia coli; assay: Antibacterial activity against Escherichia coli ATCC 25922 assessed as growth inhibition by broth microdilution method; type: functional, organism-based
Method in brief: (§1)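 Preliminary screen: 10 µl of each bacterial suspension spotted on Mueller-Hinton agar containing compound at 1,000 µg ml⁻¹, then incubated 37 °C for 18 h. Inocula were prepared in sterile saline at 0.5 McFarland (150 × 10⁶ CFU ml⁻¹). Compounds were dissolved in DMSO stocks and diluted twofold in Mueller-Hinton broth, final 3.91–1,000 µg ml⁻¹. MIC read in µg ml⁻¹ (CLSI 2008), with ampicillin, cefuroxime and vancomycin as reference agents.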

[2] = tested on: Micrococcus luteus; assay: Antibacterial activity against Micrococcus luteus ATCC 10240 assessed as growth inhibition by broth microdilution method; type: functional; method in brief: as §1
[3] = tested on: Bacillus cereus; assay: Antibacterial activity against Bacillus cereus ATCC 10876 assessed as growth inhibition by broth microdilution method; type: functional; method in brief: as §1
[4] = tested on: Bacillus subtilis; assay: Antibacterial activity against Bacillus subtilis ATCC 6633 assessed as growth inhibition by broth microdilution method; type: functional; method in brief: as §1
[5] = tested on: Staphylococcus epidermidis; assay: Antibacterial activity against Staphylococcus epidermidis ATCC 12228 assessed as growth inhibition by broth microdilution method; type: functional; method in brief: as §1
[6] = tested on: Staphylococcus aureus; assay: Antibacterial activity against Staphylococcus aureus 14001 assessed as growth inhibition by broth microdilution method; type: functional; method in brief: as §1
[7] = tested on: Pseudomonas aeruginosa; assay: Antibacterial activity against Pseudomonas aeruginosa ATCC 9027 assessed as growth inhibition by broth microdilution method; type: functional, organism-based; method in brief: as §1
[8] = tested on: Staphylococcus aureus; assay: Antibacterial activity against Staphylococcus aureus ATCC 25923 assessed as growth inhibition by broth microdilution method; type: functional; method in brief: as §1
[9] = tested on: Proteus mirabilis; assay: Antibacterial activity against Proteus mirabilis ATCC 12453 assessed as growth inhibition by broth microdilution method; type: functional, organism-based; method in brief: as §1
[10] = tested on: Klebsiella pneumoniae; assay: Antibacterial activity against Klebsiella pneumoniae ATCC 13883 assessed as growth inhibition by broth microdilution method; type: functional, organism-based; method in brief: as §1

| MIC [2] [µg/mL] | MIC [3] [µg/mL] | MIC [4] [µg/mL] | MIC [5] [µg/mL] | MIC [6] [µg/mL] | MIC [8] [µg/mL] | Structure (SMILES) | growth inhibition (GI) [1] | MBC [2] [µg/mL] | MBC [3] [µg/mL] | MBC [4] [µg/mL] | MBC [5] [µg/mL] | MBC [6] [µg/mL] | growth inhibition (GI) [7] | MBC [8] [µg/mL] | growth inhibition (GI) [9] | growth inhibition (GI) [10] |
| --- | --- | --- | --- | --- | --- | --- | --- | --- | --- | --- | --- | --- | --- | --- | --- | --- |
| 7.81 | 31.2 | 63 | 31 | 62.5 | 31.2 | S=c1n(CN2CCCC2)nc(-c2ccc(Cl)cc2)n1-c1ccc(Br)cc1 | inactive | 250 | > 1000 | 125 | 1000 | 1000 | inactive | 500 | inactive | inactive |
| 31.2 | 62.5 | 62.5 | 62.5 | – | 31.2 | S=c1n(CN2CCCCC2)nc(-c2cccc(Cl)c2)n1-c1ccc(Br)cc1 | inactive | > 1000 | 1000 | 1000 | > 1000 | – | inactive | > 1000 | inactive | inactive |
| 15.6 | 31.2 | 31.2 | 31.2 | 62.5 | 31.2 | CCN(CC)Cn1nc(-c2ccc(Cl)cc2)n(-c2ccc(Br)cc2)c1=S | inactive | 62.5 | 250 | 500 | 250 | 250 | inactive | 250 | inactive | inactive |
| 31.2 | 62.5 | 62.5 | 125 | – | 31.2 | S=c1n(CN2CCOCC2)nc(-c2cccc(Cl)c2)n1-c1ccc(Br)cc1 | inactive | 500 | > 1000 | 1000 | > 1000 | – | inactive | > 1000 | inactive | inactive |
| 250 | 1000 | 1000 | 1000 | 1000 | 1000 | S=c1n(CN2CCOCC2)nc(-c2ccccc2)n1-c1ccc(Br)cc1 | inactive | 1000 | > 1000 | > 1000 | > 1000 | > 1000 | inactive | > 1000 | inactive | inactive |
| 1000 | 1000 | 1000 | 1000 | 1000 | 1000 | CCN(CC)Cn1nc(-c2ccccc2)n(-c2ccc(Br)cc2)c1=S | inactive | > 1000 | > 1000 | > 1000 | > 1000 | > 1000 | inactive | > 1000 | inactive | inactive |
| 62.5 | 62.5 | 15.6 | 31.2 | 125 | 31.2 | S=c1n(CN2CCCC2)nc(-c2ccccc2Cl)n1-c1ccc(Br)cc1 | inactive | 1000 | > 1000 | 125 | 500 | 500 | inactive | 500 | inactive | inactive |
| 62.5 | 62.5 | 31.2 | 62.5 | 125 | 62.5 | CCN(CC)Cn1nc(-c2ccccc2Cl)n(-c2ccc(Br)cc2)c1=S | inactive | 250 | > 1000 | 62.5 | > 1000 | > 1000 | inactive | > 1000 | inactive | inactive |
| 0.98 | 31.2 | 15.6 | 0.24 | – | 0.49 | CO/N=C(\C(=O)N[C@@H]1C(=O)N2C(C(=O)O)=C(COC(N)=O)CS[C@H]12)c1ccco1 [CEFUROXIME] | – | – | – | – | – | – | – | – | – | – |
| – | 62.5 | – | – | – | – | CC1(C)S[C@@H]2[C@H](NC(=O)[C@H](N)c3ccccc3)C(=O)N2[C@H]1C(=O)O [AMPICILLIN] | – | – | – | – | – | – | – | – | – | – |
| 31.2 | 62.5 | 62.5 | 62.5 | – | 31.2 | CCN(CC)Cn1nc(-c2cccc(Cl)c2)n(-c2ccc(Br)cc2)c1=S | inactive | 500 | > 1000 | 500 | > 1000 | – | inactive | > 1000 | inactive | inactive |
| 500 | 1000 | 1000 | 1000 | 1000 | 1000 | S=c1n(CN2CCCCC2)nc(-c2ccccc2)n1-c1ccc(Br)cc1 | inactive | 1000 | > 1000 | > 1000 | > 1000 | > 1000 | inactive | > 1000 | inactive | inactive |
| 62.5 | 62.5 | 125 | 62.5 | 125 | 62.5 | S=c1n(CN2CCOCC2)nc(-c2ccc(Cl)cc2)n1-c1ccc(Br)cc1 | inactive | > 1000 | > 1000 | 125 | 1000 | > 1000 | inactive | 1000 | inactive | inactive |
| 1000 | 1000 | 1000 | 1000 | 1000 | 1000 | S=c1n(CN2CCCCC2)nc(-c2ccc(Cl)cc2)n1-c1ccc(Br)cc1 | inactive | > 1000 | > 1000 | > 1000 | > 1000 | > 1000 | inactive | > 1000 | inactive | inactive |
| 62.5 | 125 | 125 | 125 | 250 | 125 | S=c1n(CN2CCOCC2)nc(-c2ccccc2Cl)n1-c1ccc(Br)cc1 | inactive | 250 | > 1000 | 250 | 500 | 500 | inactive | 500 | inactive | inactive |
| 62.5 | 62.5 | 62.5 | 250 | – | 31.2 | S=c1n(CN2CCCC2)nc(-c2cccc(Cl)c2)n1-c1ccc(Br)cc1 | inactive | > 1000 | > 1000 | 500 | > 1000 | – | inactive | > 1000 | inactive | inactive |
| 500 | 1000 | 500 | 1000 | 1000 | 1000 | S=c1n(CN2CCCC2)nc(-c2ccccc2)n1-c1ccc(Br)cc1 | inactive | 1000 | > 1000 | 1000 | > 1000 | > 1000 | inactive | > 1000 | inactive | inactive |
| 500 | 1000 | 250 | 1000 | 500 | 500 | S=c1n(CN2CCCCC2)nc(-c2ccccc2Cl)n1-c1ccc(Br)cc1 | inactive | > 1000 | > 1000 | > 1000 | > 1000 | > 1000 | inactive | > 1000 | inactive | inactive |

| Structure (SMILES) | MIC [2] [µg/mL] | MIC [3] [µg/mL] | MIC [4] [µg/mL] | MIC [5] [µg/mL] | MIC [6] [µg/mL] | MIC [8] [µg/mL] | growth inhibition (GI) [1] | MBC [2] [µg/mL] | MBC [3] [µg/mL] | MBC [4] [µg/mL] | MBC [5] [µg/mL] | MBC [6] [µg/mL] | growth inhibition (GI) [7] | MBC [8] [µg/mL] | growth inhibition (GI) [9] | growth inhibition (GI) [10] |
| --- | --- | --- | --- | --- | --- | --- | --- | --- | --- | --- | --- | --- | --- | --- | --- | --- |
| CN[C@H](CC(C)C)C(=O)N[C@H]1C(=O)N[C@@H](CC(N)=O)C(=O)N[C@H]2C(=O)N[C@H]3C(=O)N[C@H](C(=O)N[C@H](C(=O)O)c4cc(O)cc(O)c4-c4cc3ccc4O)[C@H](O)c3ccc(c(Cl)c3)Oc3cc2cc(c3O[C@@H]2O[C@H](CO)[C@@H](O)[C@H](O)[C@H]2O[C@H]2C[C@](C)(N)[C@H](O)[C@H](C)O2)Oc2ccc(cc2Cl)[C@H]1O [VANCOMYCIN] | – | – | – | – | 0.98 | – | – | – | – | – | – | 3.91 | – | – | – | – |
